Measured values published in ChEMBL document CHEMBL4673294, “The discovery of quinoline derivatives, as NF-κB inducing kinase (NIK) inhibitors with anti-inflammatory effects in vitro, low toxicities against T cell growth” (Bioorg Med Chem, 2021).

Columns and labels:
[1] = target: T1, Mitogen-activated protein kinase kinase kinase 14 (Homo sapiens, UniProt Q99558); assay: Inhibition of recombinant N-terminal GST-fused human NIK (319 to 947 residues) expressed in baculovirus expression system incubated for 120 mins in presence of ATP by ADP-glo based luminescence assay
In short: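 NIK kinase activity by ADP-Glo: human recombinant MAP3K14 in Tris pH 7.5 buffer with 100 μM Na3VO4, 2 mM DTT, 0.02 mg/mL BSA, 2 mM MgCl2, 5% DMSO; 10 μM ATP; 120 min at room temperature. ADP-Glo reagent 40 min, then detection reagent 40 min; luminescence converted to ADP via standard curve. IC50 from curve fitting; mean ± SD of two independent experiments.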
Target sequence in this assay (Q99558 whole entry, the tested form may be a part): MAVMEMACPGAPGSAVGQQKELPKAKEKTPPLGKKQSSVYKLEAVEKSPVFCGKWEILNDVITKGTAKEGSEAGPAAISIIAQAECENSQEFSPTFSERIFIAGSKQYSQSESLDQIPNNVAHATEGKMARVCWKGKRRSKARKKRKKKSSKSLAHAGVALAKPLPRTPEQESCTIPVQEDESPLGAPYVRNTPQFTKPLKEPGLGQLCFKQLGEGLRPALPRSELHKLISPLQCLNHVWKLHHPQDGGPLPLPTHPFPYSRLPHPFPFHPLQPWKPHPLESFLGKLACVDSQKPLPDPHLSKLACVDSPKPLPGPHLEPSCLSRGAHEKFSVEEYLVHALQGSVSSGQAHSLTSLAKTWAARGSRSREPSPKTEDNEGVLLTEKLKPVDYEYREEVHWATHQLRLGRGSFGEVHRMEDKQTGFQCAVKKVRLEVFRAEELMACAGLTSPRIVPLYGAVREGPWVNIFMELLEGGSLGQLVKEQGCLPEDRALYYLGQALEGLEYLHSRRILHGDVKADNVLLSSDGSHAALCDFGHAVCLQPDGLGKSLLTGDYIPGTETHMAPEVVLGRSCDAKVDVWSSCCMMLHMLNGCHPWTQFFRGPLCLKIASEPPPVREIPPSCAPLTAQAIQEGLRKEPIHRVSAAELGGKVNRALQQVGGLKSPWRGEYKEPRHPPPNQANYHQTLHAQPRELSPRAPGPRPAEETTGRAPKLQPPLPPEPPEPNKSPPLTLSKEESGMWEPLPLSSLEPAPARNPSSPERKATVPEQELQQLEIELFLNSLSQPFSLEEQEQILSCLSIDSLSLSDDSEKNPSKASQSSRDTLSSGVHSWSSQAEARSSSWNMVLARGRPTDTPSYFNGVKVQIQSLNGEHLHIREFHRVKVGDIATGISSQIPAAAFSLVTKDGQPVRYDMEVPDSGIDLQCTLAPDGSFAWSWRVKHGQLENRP

[2] = Antiinflammatory activity in mouse T cells assessed as inhibition of ConA-induced induced T cell proliferation at 0.4 uM incubated for 48 hrs by CCK8 assay relative to control; type: functional
In short: (§1)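 Mouse splenic T cells, isolated by negative selection kit, seeded at 2×10^6 cells/mL in RPMI with penicillin/streptomycin and glutamine. Compound at 2 or 0.4 μM (triplicate wells), DMSO control; Con A 5 μg/mL added, 48 h at 37 °C, 5% CO2. CCK8 absorbance; inhibition rate from test, blank and control wells; three independent experiments.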

[3] = Cytotoxicity against mouse T cells assessed as cell growth inhibition at 10 uM after 48 hrs by CCK8 assay relative to control; type: cell-based; conditions: read-out: GI
In short: (§2)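 Unstimulated mouse splenic T cells (no Con A) exposed to compound at 10 μM; growth measured by absorbance, with rate computed from test, blank and control well absorbances; mean ± SD of three independent experiments.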

J774 = assay: Antiinflammatory activity in mouse J774 cells assessed as inhibition of LPS-induced NO production at 1 uM preincubated for 2 hrs followed by LPS stimulation and measured after 22 hrs by Griess reagent based assay relative to control; type: functional; conditions: time 24 hrs
[4] = Antiinflammatory activity in mouse T cells assessed as inhibition of ConA-induced induced T cell proliferation at 2 uM incubated for 48 hrs by CCK8 assay relative to control; type: functional; in short: as §1
[5] = target: T1, Mitogen-activated protein kinase kinase kinase 14; assay: Inhibition of recombinant N-terminal GST-fused human NIK (319 to 947 residues) expressed in baculovirus expression system assessed as residual activity at 2 uM incubated for 120 mins in presence of ATP by ADP-glo based luminescence assay relative to control
In short: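 Single-point NIK enzyme activity at 2 μM compound with 10 μM ATP; human recombinant MAP3K14, 120 min room-temperature reaction, ADP-Glo luminescence read-out converted to ADP concentration.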
Target sequence in this assay (Q99558 whole entry, looked up, the tested form may be a part): as the sequence (Q99558 whole entry, the tested form may be a part) above

JJN-3 = assay: Antiproliferative activity against human JJN-3 cells transfected with plasmid expressing NIK; type: functional, cell-based
[6] = Cytotoxicity against mouse T cells assessed as cell growth inhibition at 10 uM after 48 hrs by CCK8 assay; type: cell-based; in short: as §2
[7] = Intrinsic clearance in dog liver microsomes assessed per mg protein incubated for 10 mins followed by potassium phosphate buffer addition and measured up to 60 mins by LC-MS analysis; type: ADME, Canis lupus familiaris, Microsome; conditions: time <=70 min, read-out: CLH
In short: (§3)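 Rat, dog, monkey and human liver microsomes: compound preincubated with microsomes 10 min at 37 °C; samples quenched at 0, 5, 15, 30, 60 min with tolbutamide/labetalol, plus a 60 min no-cofactor control with 100 mM potassium phosphate buffer. Centrifuged, remaining compound by LC-MS; T1/2 and CL by first-order kinetics.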

[8] = Initial plasma concentration in Sprague-Dawley rat at 1 mg/kg, iv administered as single bolus dose by LC-MS analysis; type: ADME, organism-based
In short: (§4)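 Male Sprague-Dawley, 8 weeks old, fasted overnight, n = 3; single IV bolus via tail vein at 1.0 mg/kg in DMSO:PEG200:saline 20:20:60 (0.2 mg/mL). Plasma protein-precipitated with acetonitrile containing internal standards, analysed by LC/MS.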

[9] = Intrinsic clearance in human liver microsomes assessed per mg protein incubated for 10 mins followed by potassium phosphate buffer addition and measured up to 60 mins by LC-MS analysis; type: ADME, Microsome; conditions: time <=70 min, read-out: CLH; in short: as §3
[10] = Tmax in Sprague-Dawley rat at 10 mg/kg, po administered as single dose by LC-MS analysis; type: ADME, organism-based; conditions: in vivo
In short: (§5)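 Male Sprague-Dawley, 8 weeks old, fasted overnight, n = 3; single gavage at 10 mg/kg as 1 mg/mL suspension in 0.5% CMC-Na/0.2% Tween 80. Plasma precipitated with acetonitrile plus internal standards; LC/MS quantitation.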

[11] = Half life in Sprague-Dawley rat at 1 mg/kg, iv administered as single bolus dose by LC-MS analysis; type: ADME, organism-based; conditions: in vivo; in short: as §4
[12] = Intrinsic hepatic clearance in monkey; type: ADME, Macaca mulatta; conditions: rhesus monkey, in vivo; read-out: CLH
In short: (§6)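 In vivo intrinsic clearance scaled from microsomal CLint (mL/min/mg protein) × microsomal protein per g liver × liver weight per kg body weight.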

[13] = Elimination half life in monkey liver microsomes incubated for 10 mins followed by potassium phosphate buffer addition and measured up to 60 mins by LC-MS analysis; type: ADME, Macaca mulatta, Microsome; conditions: rhesus monkey, time <=70 min, read-out: LambdaZ
In short: (§7)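 The test compound was pre-incubated with liver microsomes at 37 °C for 10 min. NCF60 wells received 100 mM potassium phosphate buffer and were incubated 1.0 h at 37 °C. The reaction was stopped with a 1:1 tolbutamide/labetalol mixture at 0, 5, 15, 30 and 60 min, then vortexed and centrifuged at 4 °C. Remaining parent compound in the supernatant was measured by LC-MS, and T1/2 was calculated by first-order kinetics.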

[14] = Volume of distribution in Sprague-Dawley rat at 1 mg/kg, iv administered as single bolus dose by LC-MS analysis; type: ADME, organism-based; conditions: in vivo; in short: as §4
[15] = Cmax in Sprague-Dawley rat at 10 mg/kg, po administered as single dose by LC-MS analysis; type: ADME, organism-based; parameters: route oral, dose 10 mg/kg; conditions: in vivo; in short: as §5
[16] = Intrinsic clearance in monkey liver microsomes assessed per mg protein incubated for 10 mins followed by potassium phosphate buffer addition and measured up to 60 mins by LC-MS analysis; type: ADME, Macaca mulatta, Microsome; conditions: rhesus monkey, time <=70 min, read-out: CLH; in short: as §3
[17] = Elimination half life in rat liver microsomes incubated for 10 mins followed by potassium phosphate buffer addition and measured up to 60 mins by LC-MS analysis; type: ADME, Microsome; conditions: time <=70 min, read-out: LambdaZ; in short: as §7
[18] = AUC (0 to infinity) in Sprague-Dawley rat at 10 mg/kg, po administered as single dose by LC-MS analysis; type: ADME, organism-based; parameters: route oral, time infinity, dose 10 mg/kg; conditions: in vivo
In short: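 Male Sprague-Dawley rats, 8 weeks old, fasted overnight, were dosed once by oral gavage. The compound was suspended at 1.0 mg/mL in saline with 0.5% CMC-Na and 0.2% Tween 80. Plasma concentrations were followed over time. Plasma was deproteinised with acetonitrile containing verapamil and glibenclamide, diluted with water and analysed by LC/MS. Values are mean ± SD, n = 3 rats.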

[19] = Clearance in Sprague-Dawley rat at 1 mg/kg, iv administered as single bolus dose by LC-MS analysis; type: ADME, organism-based; conditions: in vivo; in short: as §4
[20] = Half life in Sprague-Dawley rat at 10 mg/kg, po administered as single dose by LC-MS analysis; type: ADME, organism-based; conditions: in vivo; in short: as §5
[21] = Oral bioavailability in Sprague-Dawley rat at 10 mg/kg administered as single dose by LC-MS analysis; type: ADME, organism-based; conditions: in vivo
[22] = Intrinsic hepatic clearance in dog; type: ADME, Canis lupus familiaris; conditions: in vivo, read-out: CLH; in short: as §6
[23] = Intrinsic hepatic clearance in human; type: ADME; conditions: read-out: CLH; in short: as §6
[24] = AUC (0 to infinity) in Sprague-Dawley rat at 1 mg/kg, iv administered as single bolus dose by LC-MS analysis; type: ADME, organism-based; parameters: route intravenous, time infinity, dose 1 mg/kg; conditions: in vivo
In short: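 Male Sprague-Dawley rats, 8 weeks old, fasted overnight, received a single rapid tail-vein bolus. Vehicle was DMSO:PEG200:saline 20:20:60 v/v/v at 0.2 mg/mL. Plasma concentrations were followed over time. Plasma was deproteinised with acetonitrile containing verapamil and glibenclamide, diluted with water and analysed by LC/MS. Values are mean ± SD, n = 3 rats.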

[25] = Elimination half life in human liver microsomes incubated for 10 mins followed by potassium phosphate buffer addition and measured up to 60 mins by LC-MS analysis; type: ADME, Microsome; conditions: time <=70 min, read-out: LambdaZ; in short: as §7
[26] = Elimination half life in dog liver microsomes incubated for 10 mins followed by potassium phosphate buffer addition and measured up to 60 mins by LC-MS analysis; type: ADME, Canis lupus familiaris, Microsome; conditions: time <=70 min, read-out: LambdaZ; in short: as §7
[27] = Intrinsic hepatic clearance in rat; type: ADME; conditions: in vivo, read-out: CLH; in short: as §6
[28] = Intrinsic clearance in rat liver microsomes assessed per mg protein incubated for 10 mins followed by potassium phosphate buffer addition and measured up to 60 mins by LC-MS analysis; type: ADME, Microsome; conditions: time <=70 min, read-out: CLH; in short: as §3

OC1(C#Cc2ccc3nccc(-c4cn[nH]c4)c3c2)CCCC1
IC50 [1]: 564 nM

CC(O)(C#Cc1ccc2c(c1)N(c1nc(N)ncc1Cl)CC2)c1nccs1 (stereo not drawn)
inhibition at 0.4 µM [2]: 19%
inhibition at 48 h, 10 µM [3]: 30%
inhibition at 1 µM (J774): 43.9%
IC50 [1]: 4.9 nM
inhibition at 2 µM [4]: 59.6%

CC(O)(C#Cc1ccc2nc(OCCN3CCOCC3)cc(-c3cn[nH]c3)c2c1)c1nccs1 (stereo not drawn)
Activity [5]: 92%

Cn1cc(-c2ccnc3ccc(C#CC(C)(C)O)cc23)cn1
Activity [5]: 99.1%

CN1CCC(n2cc(-c3c[nH]nc3Cl)c3cc(C#CC(C)(C)O)c(F)cc32)CC1
EC50 (JJN-3): 61 nM

CC(O)(C#Cc1ccc2nc(O)cc(-c3cn[nH]c3)c2c1)c1nccs1 (stereo not drawn)
inhibition at 0.4 µM [2]: 23.3%
inhibition at 1 µM (J774): 31.4%
Activity [6]: Non-Toxic
IC50 [1]: 38.6 nM
inhibition at 2 µM [4]: 27.2%

O=C(Nc1ccc2nccc(-c3cn[nH]c3)c2c1)c1nccs1
Activity [5]: 72.3%

O=C(Nc1ccc2nccc(-c3cn[nH]c3)c2c1)C1CCCC1
Activity [5]: 83.6%

CC(O)(C#Cc1ccc2nccc(-c3cn[nH]c3)c2c1)c1cccs1 (stereo not drawn)
IC50 [1]: 524 nM

CC(O)(C#Cc1ccc2nccc(-c3cn[nH]c3)c2c1)c1nccs1 (stereo not drawn)
microsomal CLint [7]: 97.5 µL/min/mg
C0 [8]: 1000 ng/mL
microsomal CLint [9]: 42.6 µL/min/mg
inhibition at 0.4 µM [2]: 36.1%
Tmax [10]: 54 min
inhibition at 1 µM (J774): 43.8%
half-life [11]: 22.9 min
CLint scaled [12]: 60.2 mL/min/kg
Activity [6]: Non-Toxic
half-life [13]: 33.2 min
Vd [14]: 2.73 L/kg
IC50 [1]: 22.1 nM
Cmax [15]: 311 ng/mL
microsomal CLint [16]: 41.8 µL/min/mg
half-life [17]: 12.6 min
AUC(0-inf) [18]: 885 ng·h/mL
clearance [19]: 43.3 mL/min/kg
half-life [20]: 71.4 min
bioavailability [21]: 21.7%
CLint scaled [22]: 140 mL/min/kg
CLint scaled [23]: 40.2 mL/min/kg
AUC(0-inf) [24]: 408 ng·h/mL
half-life [25]: 33.1 min
half-life [26]: 14.2 min
CLint scaled [27]: 199 mL/min/kg
inhibition at 2 µM [4]: 52.5%
microsomal CLint [28]: 110 µL/min/mg

CNc1cc(-c2cn[nH]c2)c2cc(C#CC(C)(O)c3nccs3)ccc2n1 (stereo not drawn)
inhibition at 0.4 µM [2]: 18.4%
inhibition at 1 µM (J774): 46.5%
IC50 [1]: 26 nM
inhibition at 2 µM [4]: 34.5%

CC(O)(/C=C/c1ccc2nccc(-c3cn[nH]c3)c2c1)c1nccs1 (stereo not drawn)
IC50 [1]: 2080 nM

CC(O)(C#Cc1ccc2nccc(-c3cn[nH]c3)c2c1)c1ccccn1 (stereo not drawn)
IC50 [1]: 591 nM

CN(C)CCN(C)c1cc(-c2cn[nH]c2)c2cc(C#CC(C)(O)c3nccs3)ccc2n1 (stereo not drawn)
inhibition at 0.4 µM [2]: 19.9%
inhibition at 1 µM (J774): 34.6%
Activity [6]: Non-Toxic
IC50 [1]: 160 nM
inhibition at 2 µM [4]: 22.7%

CN1CCN(c2cc(-c3cn[nH]c3)c3cc(C#CC(C)(O)c4nccs4)ccc3n2)CC1 (stereo not drawn)
inhibition at 0.4 µM [2]: 19.4%
inhibition at 48 h, 10 µM [3]: 30%
inhibition at 1 µM (J774): 41%
IC50 [1]: 175 nM
inhibition at 2 µM [4]: 36.7%

COCCN(C)c1cc(-c2cn[nH]c2)c2cc(C#CC(C)(O)c3nccs3)ccc2n1 (stereo not drawn)
inhibition at 0.4 µM [2]: 33%
inhibition at 48 h, 10 µM [3]: 30%
inhibition at 1 µM (J774): 51.4%
IC50 [1]: 5.2 nM
inhibition at 2 µM [4]: 53.1%

OC1(C#Cc2ccc3nccc(-c4cn[nH]c4)c3c2)CCCCC1
IC50 [1]: 6050 nM

CC(C)(O)C#Cc1ccc2nccc(-c3cn[nH]c3)c2c1
IC50 [1]: 1720 nM

CC(O)(C#Cc1ccc(N2CCOCC2)c(Nc2ncnc3[nH]ccc23)c1)c1nccs1 (stereo not drawn)
Activity [6]: Non-Toxic
